Test results from ChEMBL document CHEMBL4229360, “Antimalarial agents against both sexual and asexual parasites stages: structure-activity relationships and biological studies of the Malaria Box compound 1-[5-(4-bromo-2-chlorophenyl)furan-2-yl]-N-[(piperidin-4-yl)methyl]methanamine (MMV019918) and analogues” (Eur J Med Chem, 2018).
Active and inactive are the calls of the source. The calls are words filed in the database; no cut-off is given here.

Legend:
Plasmodium falciparum [1] = experiment: Antiplasmodial activity against chloroquine-sensitive Plasmodium falciparum D10 after 72 hrs by lactate dehydrogenase assay; type: functional, organism-based; details: D10, 72 h
In short: (§1)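 Asynchronous blood-stage cultures at 1–1.5% parasitemia and 1% final hematocrit in human A+ RBCs, RPMI 1640 with 1% AlbuMax, hypoxanthine, HEPES and glutamine. Serial dilutions from DMSO stocks, final DMSO <1%. Incubated 72 h at 37 °C under 1% O₂/5% CO₂. IC50 is the mean of ≥3 experiments in duplicate.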

Plasmodium falciparum [2] = experiment: Antiplasmodial activity against chloroquine-resistant Plasmodium falciparum W2 after 72 hrs by lactate dehydrogenase assay; type: functional, organism-based; details: W2, 72 h; in short: as §1
Plasmodium falciparum [3] = experiment: Gametocytocidal activity against Plasmodium falciparum 3D7 elo1-pfs16-CBG99 late-stage (4 to 5) gametocytes assessed as inhibition of parasite viability after 72 hrs by luciferase reporter assay; type: functional, organism-based; details: 3D7 elo1-pfs16-CBG99, 72 h
In short: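 Transgenic 3D7elo1-pfs16-CBG99 gametocytes express CBG99 luciferase from the pfs16 promoter. Stage IV–V gametocytes (Giemsa-checked) were exposed at day 8–10 after NAG addition to serial dilutions in complete medium for 72 h. Samples at 2% haematocrit were then mixed 1:1 with D-luciferin (1 mM, pH 5.5 citrate) for 10 min and luminescence was read. IC50 came from non-linear regression, mean of ≥3 experiments in duplicate.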

Plasmodium falciparum [4] = experiment: Antiplasmodial activity against asexual blood stage Plasmodium falciparum NF54 after 72 hrs by SYBR green-based fluorometric analysis; type: functional, organism-based; details: NF54, 72 h
In short: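 Asexual NF54 seeded at 0.83% parasitaemia, 1.5% haematocrit, in RPMI1640 with 10% human serum. Serial dilutions, final DMSO 0.1%. Incubated 72 h at 37 °C under 3% O2, 4% CO2, then read by SYBR Green fluorescence.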

Plasmodium falciparum [5] = experiment: (§2) Antiplasmodial activity against gametocytes of Plasmodium falciparum NF54 infected in Anopheles mosquitoes assessed as decrease in infection intensity measured at baseline infection intensity of 30 oocysts/midgut pre-treated with compound for 24 hrs before feeding and measured 8 days post infection by standard membrane feeding assay; type: functional, organism-based
In short: (§3)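 NF54-HGL luciferase-reporter gametocytes were pre-incubated with compound for 24 h, then membrane-fed to Anopheles mosquitoes. Infection was read by luminescence 8 d post-infection, with 24 mosquitoes analysed per feed and each feed done in duplicate. IC50 was derived for infection intensity and for prevalence at a baseline of 30 oocysts/midgut.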

Plasmodium falciparum [6] = experiment: as §2, with “in infection prevalance measured at” for “in infection intensity measured at”; type: functional, organism-based; in short: as §3
Plasmodium berghei = experiment: Antimalarial activity against liver stage form of mCherry expressing Plasmodium berghei ANKA sporozoites infected in mouse primary hepatocytes assessed as reduction in parasite load at 0.0625 to 4 uM administered 2 hrs post infection and measured after 48 hrs post infection with medium change at 24 hrs post infection by fluorescent microscopic analysis; type: functional, organism-based
In short: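 Parasite number and size in unfixed cells by automated microscopy at 48 hpi. Detached cells collected at 65 hpi, counted by fluorescence microscopy, expressed as % of 48 h parasite number. n = 4; one-way ANOVA with Dunnett's test.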

[7] = Cardiotoxicity in Langendorff perfused Wistar rat heart assessed as reduction of left ventricular pressure; type: toxicity, tissue-based
[8] = Cardiotoxicity in Langendorff perfused Wistar rat heart assessed as coronary perfusion pressure at 0.1 to 10 uM; type: toxicity, tissue-based
[9] = Cardiotoxicity in Langendorff perfused Wistar rat heart assessed as frequency of heart rate at 0.1 uM by electrocardiography (reference value: 247.05 to 275.90 bpm); type: toxicity, tissue-based
[10] = Cardiotoxicity in Langendorff perfused Wistar rat heart assessed as frequency of heart rate at 1 uM by electrocardiography (reference value: 247.05 to 275.90 bpm); type: toxicity, tissue-based
[11] = Cardiotoxicity in Langendorff perfused Wistar rat heart assessed as frequency of heart rate at 3 uM by electrocardiography (reference value: 247.05 to 275.90 bpm); type: toxicity, tissue-based
[12] = Cardiotoxicity in Langendorff perfused Wistar rat heart assessed as cycle length interval time at 0.1 uM by electrocardiography (reference value: 217.15 to 242.23 milliseconds); type: toxicity, tissue-based
[13] = Cardiotoxicity in Langendorff perfused Wistar rat heart assessed as cycle length interval time at 10 uM by electrocardiography (reference value: 217.15 to 242.23 milliseconds); type: toxicity, tissue-based
[14] = Cardiotoxicity in Langendorff perfused Wistar rat heart assessed as PQ interval time at 0.1 uM by electrocardiography (reference value: 41.13 to 42.63 milliseconds); type: toxicity, tissue-based
[15] = Cardiotoxicity in Langendorff perfused Wistar rat heart assessed as PQ interval time at 1 uM by electrocardiography (reference value: 41.13 to 42.63 milliseconds); type: toxicity, tissue-based
[16] = Cardiotoxicity in Langendorff perfused Wistar rat heart assessed as PQ interval time at 10 uM by electrocardiography (reference value: 41.13 to 42.63 milliseconds); type: toxicity, tissue-based
[17] = Cardiotoxicity in Langendorff perfused Wistar rat heart assessed as QRS interval time at 3 uM by electrocardiography (reference value: 13.31 to 14.35 milliseconds); type: toxicity, tissue-based
[18] = Cardiotoxicity in Langendorff perfused Wistar rat heart assessed as QTc interval time at 0.1 uM by electrocardiography (reference value: 76.45 to 80.07 milliseconds); type: toxicity, tissue-based
[19] = Cardiotoxicity in Langendorff perfused Wistar rat heart assessed as QTc interval time at 1 uM by electrocardiography (reference value: 76.45 to 80.07 milliseconds); type: toxicity, tissue-based
[20] = target: T1, Phosphoethanolamine N-methyltransferase (Plasmodium falciparum, UniProt Q8IDQ9); experiment: Inhibition of plasmodium falciparum phosphoethanolamine N-methyltransferase expressed in Escherichia coli using phosphoethanolamine as substrate and [methyl-14C] SAM by radiochemical assay
T1 sequence (Q8IDQ9 whole entry): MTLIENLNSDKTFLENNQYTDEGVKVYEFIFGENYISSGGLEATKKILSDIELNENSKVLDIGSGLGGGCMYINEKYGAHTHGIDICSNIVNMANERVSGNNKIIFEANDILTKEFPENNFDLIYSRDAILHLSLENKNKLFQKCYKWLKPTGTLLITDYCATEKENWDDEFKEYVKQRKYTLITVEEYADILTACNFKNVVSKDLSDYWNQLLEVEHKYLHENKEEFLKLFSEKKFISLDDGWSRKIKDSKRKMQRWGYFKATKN
In short: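 Recombinant PfPMT purified from E. coli, 2 μg per 100 μL reaction. Buffer 0.1 M HEPES-KOH pH 8.0, 2 mM Na2EDTA, 10% glycerol, 5% DMSO, with 30 μM SAM (100 nCi [methyl-14C]SAM) and 55 μM phosphoethanolamine; radiochemical read-out.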

[21] = target: T2, Voltage-dependent L-type calcium channel subunit alpha-1C (Rattus norvegicus, UniProt P22002); experiment: Inhibition of CaV1.2 channel in rat tail artery myocytes assessed as reduction in Ba2+ current at -50 mV holding potential by whole-cell patch-clamp assay; type: cell-based
T2 sequence (P22002 whole entry): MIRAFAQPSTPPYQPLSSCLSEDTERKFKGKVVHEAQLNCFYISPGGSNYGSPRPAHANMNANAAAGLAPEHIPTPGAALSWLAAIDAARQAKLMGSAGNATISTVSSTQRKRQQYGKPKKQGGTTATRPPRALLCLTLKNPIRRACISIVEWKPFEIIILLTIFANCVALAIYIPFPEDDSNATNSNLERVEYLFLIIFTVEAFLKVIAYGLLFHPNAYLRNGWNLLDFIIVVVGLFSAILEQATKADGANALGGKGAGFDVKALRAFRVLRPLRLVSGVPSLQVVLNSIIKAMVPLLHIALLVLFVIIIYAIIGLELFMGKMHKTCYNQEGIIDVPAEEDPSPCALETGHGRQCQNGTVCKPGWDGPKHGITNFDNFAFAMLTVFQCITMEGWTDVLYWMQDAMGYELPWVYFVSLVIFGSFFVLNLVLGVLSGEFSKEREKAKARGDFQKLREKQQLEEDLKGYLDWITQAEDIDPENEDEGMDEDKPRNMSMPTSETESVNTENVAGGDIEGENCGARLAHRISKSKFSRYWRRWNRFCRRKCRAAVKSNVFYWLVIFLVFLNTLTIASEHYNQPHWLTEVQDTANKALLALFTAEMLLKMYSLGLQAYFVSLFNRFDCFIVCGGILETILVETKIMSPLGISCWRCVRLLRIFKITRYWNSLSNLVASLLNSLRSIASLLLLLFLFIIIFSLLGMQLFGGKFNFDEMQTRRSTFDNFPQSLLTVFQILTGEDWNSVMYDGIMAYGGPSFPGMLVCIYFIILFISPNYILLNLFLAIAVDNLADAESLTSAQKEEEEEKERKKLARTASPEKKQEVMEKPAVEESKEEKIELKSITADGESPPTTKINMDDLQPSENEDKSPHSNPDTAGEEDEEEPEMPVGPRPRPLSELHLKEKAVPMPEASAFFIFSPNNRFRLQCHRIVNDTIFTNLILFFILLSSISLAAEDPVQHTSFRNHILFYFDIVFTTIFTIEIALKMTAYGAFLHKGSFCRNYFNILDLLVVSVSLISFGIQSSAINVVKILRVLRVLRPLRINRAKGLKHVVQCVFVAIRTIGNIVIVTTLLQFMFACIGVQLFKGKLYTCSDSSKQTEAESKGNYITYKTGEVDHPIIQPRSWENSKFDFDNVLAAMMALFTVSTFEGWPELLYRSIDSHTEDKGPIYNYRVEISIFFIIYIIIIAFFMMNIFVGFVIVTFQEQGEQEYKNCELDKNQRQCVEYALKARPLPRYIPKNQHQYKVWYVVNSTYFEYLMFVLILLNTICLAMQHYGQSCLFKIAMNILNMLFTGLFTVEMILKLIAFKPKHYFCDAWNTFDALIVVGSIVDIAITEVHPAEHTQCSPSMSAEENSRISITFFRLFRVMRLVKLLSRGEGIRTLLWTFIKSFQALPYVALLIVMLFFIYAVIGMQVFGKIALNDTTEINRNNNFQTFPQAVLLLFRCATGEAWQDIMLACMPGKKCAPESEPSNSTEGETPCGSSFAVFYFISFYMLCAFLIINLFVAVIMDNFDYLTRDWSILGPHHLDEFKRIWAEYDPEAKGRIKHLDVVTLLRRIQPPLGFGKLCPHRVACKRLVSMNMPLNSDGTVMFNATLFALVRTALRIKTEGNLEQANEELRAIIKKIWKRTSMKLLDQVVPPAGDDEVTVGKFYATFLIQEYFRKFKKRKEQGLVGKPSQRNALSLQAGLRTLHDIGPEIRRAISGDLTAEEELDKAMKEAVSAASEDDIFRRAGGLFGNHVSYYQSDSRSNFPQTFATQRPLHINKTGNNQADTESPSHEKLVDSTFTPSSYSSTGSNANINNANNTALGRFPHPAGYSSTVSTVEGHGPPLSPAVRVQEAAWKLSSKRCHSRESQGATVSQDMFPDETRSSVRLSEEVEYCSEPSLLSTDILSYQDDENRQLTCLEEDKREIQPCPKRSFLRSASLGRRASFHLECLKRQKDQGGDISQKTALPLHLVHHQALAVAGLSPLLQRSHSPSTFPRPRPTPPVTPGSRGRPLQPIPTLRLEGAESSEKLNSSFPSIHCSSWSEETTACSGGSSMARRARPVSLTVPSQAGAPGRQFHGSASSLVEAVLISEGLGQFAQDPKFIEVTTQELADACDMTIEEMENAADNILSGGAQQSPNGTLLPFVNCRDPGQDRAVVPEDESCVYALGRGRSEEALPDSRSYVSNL
In short: (§4)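 Freshly isolated rat tail artery smooth muscle cells (collagenase digestion), whole-cell patch clamp at 20–22 °C. External solution: 5 mM Ba2+, 30 mM TEA; Cs+-based internal solution, pH 7.4. Currents from 250-ms pulses to 0 mV from Vh −50 mV at 0.067 Hz, after 7–10 min stabilisation. Leak corrected with 10 μM nifedipine. Peak current as % of control; n = 3–6 cells from ≥3 animals.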

[22] = target: T2, Voltage-dependent L-type calcium channel subunit alpha-1C; experiment: Inhibition of CaV1.2 channel in rat tail artery myocytes assessed as reduction in Ba2+ current at 30 uM at -50 mV holding potential by whole-cell patch-clamp assay; type: cell-based; in short: as §4

With `Clc1ccc(-c2ccc(CNCC3CCNCC3)o2)c(-c2ccccc2)c1` the IC50 (Plasmodium falciparum [1]) was 880 nM, the IC50 (Plasmodium falciparum [2]) was 2400 nM and the IC50 (Plasmodium falciparum [3]) was 1400 nM. It also gave an IC50 (Plasmodium falciparum [4]) of 670 nM, an IC50 (Plasmodium falciparum [5]) of 210 nM and an IC50 (Plasmodium falciparum [6]) of 830 nM. The Activity (Plasmodium berghei) was “inactive”, the Activity [7] was “Dose-dependent effect” and the Activity [8] was “Non-Toxic”. For the same compound, the Activity [9] was 276.19 bpm, the Activity [10] was 275.47 bpm and the Activity [11] was 276.4 bpm. The Time [12] was 218.32 ms, the Time [13] was 232.2 ms and the Time [14] was 41.24 ms. It also gave a Time [15] of 41.59 ms, a Time [16] of 65.08 ms and a Time [17] of 14.65 ms. For the same compound, the Time [18] was 74.92 ms, the Time [19] was 77.21 ms and the IC50 [20] was 44300 nM. For the same compound, the IC50 [21] was 3300 nM, the “inhibition (INH)” value ([21]; rat) was “Dose-dependent effect” and the “inhibition (INH)” value [22] was “Active”.
